Experimental data as given in ChEMBL document CHEMBL1145793, “Discovery and structure-activity relationships of novel piperidine inhibitors of farnesyltransferase” (J Med Chem, 2003).

Target: Protein farnesyltransferase (Bos taurus, UniProt P29702+P49355)
Assay: Inhibition of bovine brain farnesyltransferase (FTase) farnesylation of viral K-Ras
Outline: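 Partially purified bovine brain farnesyltransferase, used as a crude dialysate. Substrates were viral K-Ras protein and [3H]farnesyl pyrophosphate. It was calculated by comparing untreated enzyme activity with activity at known inhibitor concentrations.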

IC50 | Compound
0.03 µM | O=C1CC(c2ccccc2Br)[C@H]([N+](=O)[O-])[C@@H](c2ccc(O)c(O)c2)N1Cc1cccnc1 (single isomer, unassigned; (+))
0.14 µM | O=C1CC(c2ccccc2Br)[C@H]([N+](=O)[O-])[C@@H](c2ccc(O)cc2)N1Cc1cccnc1 (mixture of isomers)
0.075 µM | O=C1CC(c2ccccc2Br)[C@H]([N+](=O)[O-])[C@@H](c2ccc(O)cc2)N1Cc1cccnc1 (single isomer, unassigned; (+))
0.046 µM | O=C1CC(c2ccccc2Br)[C@H]([N+](=O)[O-])[C@@H](c2ccc(O)c(O)c2)N1Cc1cccnc1 (mixture of isomers)
0.097 µM | Nc1cc([C@@H]2[C@@H]([N+](=O)[O-])C(c3ccccc3Br)CC(=O)N2Cc2cccnc2)ccc1O (stereo not given in full)
0.42 µM | O=C1CC(c2cccc(Br)c2)[C@H]([N+](=O)[O-])[C@@H](c2ccc(O)cc2)N1Cc1cccnc1 (stereo in doubt)
> 0.31 µM | O=[N+]([O-])[C@H]1C(c2ccccc2Br)CCN(Cc2cccnc2)[C@@H]1c1ccc(O)c(O)c1 (stereo in doubt; 8-(-))
> 1.2 µM | COc1ccc([C@@H]2[C@@H]([N+](=O)[O-])C(c3ccccc3Br)CC(=O)N2Cc2cccnc2)cc1 (stereo not given in full)
0.0019 µM | O=[N+]([O-])[C@H]1C(c2ccccc2Br)CCN(Cc2cccnc2)[C@@H]1c1ccc(O)c(O)c1 (single isomer, unassigned; (+))
0.35 µM | O=C1CC(c2cccc(Br)c2)[C@H]([N+](=O)[O-])[C@@H](c2ccc(O)cc2)N1Cc1cccnc1 (stereo in doubt; 1)
1.2 µM | O=C1CC(c2ccccc2Br)[C@H]([N+](=O)[O-])[C@@H](c2ccc(O)c(O)c2)N1Cc1cccnc1 (single isomer, unassigned; (-))
> 1.2 µM | O=C1CC(c2ccccc2Br)[C@H]([N+](=O)[O-])[C@@H](c2ccc(O)c(CO)c2)N1Cc1cccnc1 (stereo not given in full)
0.0037 µM | O=[N+]([O-])[C@H]1C(c2ccccc2Br)CCN(Cc2cccnc2)[C@@H]1c1ccc(O)c(O)c1 (mixture of isomers)
0.95 µM | O=C1CC(c2ccccc2Br)[C@H]([N+](=O)[O-])[C@@H](c2ccc(O)cc2)N1Cc1cccnc1 (single isomer, unassigned; (-))

The remaining lines, values behind:

Compound | IC50
O=[N+]([O-])[C@H]1C(c2ccccc2Br)CCN(Cc2cccnc2)[C@@H]1c1ccc(O)cc1 (mixture of isomers) | 0.0082 µM
O=[N+]([O-])[C@H]1C(c2ccccc2Br)CCN(Cc2cccnc2)[C@@H]1c1ccc(O)cc1 (single isomer, unassigned; (+)) | 0.0058 µM
O=[N+]([O-])[C@H]1C(c2ccccc2Br)CCN(Cc2cccnc2)[C@@H]1c1ccc(O)cc1 (single isomer, unassigned; (-)) | > 0.31 µM
Cc1cccc(C2CC(=O)N(Cc3cccnc3)[C@H](c3ccc(O)cc3)[C@H]2[N+](=O)[O-])c1 (stereo not given in full) | 0.41 µM
N[C@H]1C(c2cccc(Br)c2)CC(=O)N(Cc2cccnc2)[C@@H]1c1ccc(O)cc1 (stereo not given in full) | > 3.7 µM
O=C1CC(c2cccc(Br)c2)[C@H](NO)[C@@H](c2ccc(O)cc2)N1Cc1cccnc1 (stereo not given in full) | > 3.7 µM
O=C1CC(c2cccc(Br)c2)[C@H]([N+](=O)[O-])[C@@H](c2ccc(O)cc2)N1Cc1ccc[n+]([O-])c1 (stereo not given in full) | > 3.7 µM
O=[N+]([O-])[C@H]1C(c2ccccc2Br)C=CN(Cc2cccnc2)[C@@H]1c1ccc(O)c(O)c1 (stereo not given in full) | 0.013 µM
O=C1CC(c2ccc(Br)cc2)[C@H]([N+](=O)[O-])[C@@H](c2ccc(O)cc2)N1Cc1cccnc1 (stereo not given in full) | > 3.7 µM
O=C1CC(c2cccc(Cl)c2)[C@H]([N+](=O)[O-])[C@@H](c2ccc(O)cc2)N1Cc1cccnc1 (stereo not given in full) | 0.32 µM
O=C1CC(c2cccc(Br)c2)[C@H]([N+](=O)[O-])[C@@H](c2ccc(O)cc2)N1Cc1ccncc1 (stereo not given in full) | > 3.7 µM
